# Screens as filed in PubChem BioAssay.
# Compounds with a hit are over-represented: about 3% of the library has one in this group of screens.
# TRPC4 potent = allosteric potentiators of mouse TRPC4 channel | Q9QUQ5 | HEK293 TRPC4beta/mu-opioid, DAMGO EC20, Fluo-4 Ca2+ flux; active compounds read high | B-score at 10 µM | 0.42% of 310,000 active | AID 2227;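 active = B-score of calcium response area above 5 SD of library B-scores, with initial fluorescence ratio within 5 SD of library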;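 note: B-score of integrated fluorescence ratio over time as area under calcium response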
# Target sequence (Q9QUQ5 whole entry, looked up): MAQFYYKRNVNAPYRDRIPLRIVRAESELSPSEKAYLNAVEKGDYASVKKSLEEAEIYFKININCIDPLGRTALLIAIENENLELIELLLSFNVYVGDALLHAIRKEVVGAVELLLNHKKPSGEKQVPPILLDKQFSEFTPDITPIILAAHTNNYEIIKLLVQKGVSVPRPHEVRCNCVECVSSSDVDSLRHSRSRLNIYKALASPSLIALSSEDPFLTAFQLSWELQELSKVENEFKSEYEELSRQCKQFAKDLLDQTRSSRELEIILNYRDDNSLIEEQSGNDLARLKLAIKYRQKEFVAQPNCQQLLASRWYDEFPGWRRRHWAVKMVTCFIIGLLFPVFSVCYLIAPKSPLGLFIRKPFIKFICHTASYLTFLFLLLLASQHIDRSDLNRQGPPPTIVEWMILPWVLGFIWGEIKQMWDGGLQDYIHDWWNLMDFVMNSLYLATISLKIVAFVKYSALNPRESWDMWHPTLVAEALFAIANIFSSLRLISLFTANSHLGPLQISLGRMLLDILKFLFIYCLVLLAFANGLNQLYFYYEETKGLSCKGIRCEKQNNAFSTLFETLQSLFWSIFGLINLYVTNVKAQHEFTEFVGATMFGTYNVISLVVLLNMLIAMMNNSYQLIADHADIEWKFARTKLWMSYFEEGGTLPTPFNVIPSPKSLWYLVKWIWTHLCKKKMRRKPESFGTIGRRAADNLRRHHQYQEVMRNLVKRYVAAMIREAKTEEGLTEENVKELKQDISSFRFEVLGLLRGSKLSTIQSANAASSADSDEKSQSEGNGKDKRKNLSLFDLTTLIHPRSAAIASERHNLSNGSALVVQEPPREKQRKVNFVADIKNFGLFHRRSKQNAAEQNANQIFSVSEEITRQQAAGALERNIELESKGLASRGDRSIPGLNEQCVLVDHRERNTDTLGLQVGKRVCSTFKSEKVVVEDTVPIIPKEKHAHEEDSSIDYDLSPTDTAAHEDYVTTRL
# TRPC6 inh = blocks the mouse TRPC6 cation channel | Q61143 | HEK293-TRPC6, membrane potential dye, ACh-evoked depolarization; active compounds read low | B-score at 10 µM | 1.1% of 310,000 active | AID 2553;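 active = B-score under library mean minus 3 SD, initial fluorescence not abnormally high, positive integrated signal ratio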;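 note: B-score derived from integrated fluorescence ratio over the kinetic read; more negative B-score means stronger inhibition of depolarization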
# Kir21 inh = Kir2.1 (mouse) channel inhibition; B-score at 10 µM; 0.85% of 310,000 active; HEK293-Kir2.1, FluxOR thallium flux fluorescence; active compounds read low; AID 1672;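 active = fluorescence ratio B-score at or below minus 3 SD of library scores, with starting-brightness B-score within 2 SD, cut at about -4.2 in these data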;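 note: channel flux triggered by added potassium and thallium sulfate stimulus; B-score of peak minus minimum fluorescence over baseline after thallium stimulus; more negative B-score means stronger Kir2.1 block with less thallium influx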
# TRPC4 inh = TRPC4 (mouse) channel inhibition; Q9QUQ5; HEK293 TRPC4beta/mu-opioid, DAMGO-evoked Fluo4 calcium flux; active compounds read low; B-score at 10 µM; 0.39% of 300,000 active; AID 2247;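 active = B-score over 3 SD under the library average, no early fluorescence shift, positive overall ratio signal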
#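 material = TRPC4beta/mu-opioid receptor HEK293 cell line | probe or stimulus = sequential submaximal and maximal DAMGO stimulation | compound dosing = one concentration per compound | measured by = Fluo4 Ca2+ flux fluorescence | evaluation = integrated fluorescence ratio relative to baseline, converted to per-well B score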
# TRPC6 activator = activators of mouse TRPC6 channel | Q61143 | HEK293-TRPC6 membrane potential dye fluorescence; active compounds read high | B-score at 10 µM | 0.13% of 310,000 active;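 active = B-score of the integrated fluorescence ratio above library mean plus 3 SD, and starting fluorescence ratio within library mean plus 5 SD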;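 note: higher score means more depolarization so channel activation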
# TRPC4 agonist = opens the mouse TRPC4 cation channel; Q9QUQ5; HEK293 TRPC4beta/mu-opioid, Fluo4 calcium fluorescence; active compounds read high; B-score at 10 µM; 0.49% of 310,000 active;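 active = B-score above 5 SD of library B-scores, and initial fluorescence ratio not above library mean plus 5 SD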;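 note: positive B-score marks a calcium rise read as TRPC4 activation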
#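 Assay system – TRPC4beta and mu-opioid receptor HEK293 stable cells · Measured by – Fluo4 fluorescence, kinetic · Schedule – dye loading 45 min room temperature, 110 s kinetic read · Read-out – B-scored integrated calcium fluorescence ratio · Controls – buffer and maximal DAMGO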
# HEK293 MPD ctr = counter-screen for TRPC6 modulators: effect in parental HEK293 cells. AID 488924. membrane potential dye fluorescence. membrane potential signal change, % at 10 µM. 51% of 2,400 active. shares compounds with TRPC6 inh;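 active = membrane potential signal moves up or down beyond 5 SD from buffer-only wells, on both duplicate plates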
# HEK293 MPD ctr 2 = second check of TRPC6 modulator effects in parental HEK293 cells; shares compounds with TRPC6 inh; membrane potential dye fluorescence; after compound, maximal acetylcholine stimulation; inhibition, % at 10 µM; 14% of 2,400 active; AID 488926;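 active = membrane potential signal drops by more than 5 SD from the mean control signal, in both duplicate plates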;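 note: plate controls were acetylcholine ECmax control wells for no effect and buffer only wells for full effect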
# TRPC4/MOR mod = mouse TRPC4 off-target activity of TRPC6 modulators. shares compounds with TRPC6 inh. HEK293 TRPC4/mu-opioid, membrane potential fluorescence. percent change from control (negative = decrease, positive = increase), % at 10 µM. 69% of 2,400 active. AID 488927;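 active = membrane potential signal moved up or down beyond 5 SD of buffer control wells, in both duplicate plates, actives on both sides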;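 note: plate controls were assay buffer wells for no effect and DAMGO maximal-effect wells for full effect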
# TRPC4 ctr inh 2 = second check of whether TRPC6 modulators also affect mouse TRPC4. 55% of 2,400 active. HEK293 TRPC4/mu-opioid, membrane potential dye fluorescence; stimulated with maximal-effect DAMGO. AID 488928. shares compounds with TRPC6 inh. inhibition, % at 10 µM;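 active = drop in membrane potential signal beyond 5 SD of the control wells in both duplicate plates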;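 note: TRPC4 counter screen for TRPC6 hits run under conditions tuned for TRPC6 not TRPC4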
# TRPC6 block conf = confirmation of mouse TRPC6 inhibitors | HEK293-TRPC6, membrane potential dye, ACh-evoked depolarization | 43% of 3,300 active | shares compounds with TRPC6 inh | inhibition, % at 10 µM | AID 488960;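 active = fluorescence ratio falls more than 5 SD below the full-stimulation control mean, in both duplicate runs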;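 note: integrated fluorescence ratio of peak minus minimum over baseline after agonist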
# TRPC6 act conf = confirmation of mouse TRPC6 activators. shares compounds with TRPC6 inh. HEK293-TRPC6 membrane potential dye fluorescence, FDSS. activation, % at 10 µM. 11% of 2,800 active. AID 488961;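 active = ratio signal rise beyond 5 SD above unstimulated control wells' mean, seen in both duplicate runs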;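 note: plate controls were buffer EC0 wells for no effect and acetylcholine ECmax response for full effect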
# * = called active by the depositor; i = inactive; / = no result shown.
SMILES,TRPC4 potent,TRPC6 inh,Kir21 inh,TRPC4 inh,TRPC6 activator,TRPC4 agonist,HEK293 MPD ctr,HEK293 MPD ctr 2,TRPC4/MOR mod,TRPC4 ctr inh 2,TRPC6 block conf,TRPC6 act conf
CCOC(=O)C1(CC2CCCCO2)CCN(Cc2ccc(OC)cc2F)CC1 (stereo not drawn),i,i,-2.2,i,i,i,/,/,/,/,/,/
O=C(Nc1ccccc1NC(=O)c1c(F)cccc1F)c1c(F)cccc1F,i,-5.8*,-0.01,i,i,i,i,i,i,i,i,i
N#CC1=C(N)Oc2cc(N)ccc2C1c1ccc(F)cc1F (stereo not drawn),i,i,-4.7,i,39*,64*,121%*,i,i,i,i,27%*
N#C/C(=C\c1ccco1)C(=O)NCC1CCCO1 (stereo not drawn),i,i,-0.52,i,i,i,/,/,/,/,/,/
CCOc1ccc(NC(=O)C2C(C(=O)O)C3(Cl)C(Cl)=C(Cl)C2(Cl)C3(Cl)Cl)cc1 (stereo not drawn),i,i,-0.62,i,13*,i,250%*,i,33%*,i,i,106%*
COCCCNCCOc1ccccc1-c1ccccc1,i,i,-2.3,i,i,i,/,/,/,/,/,/
CN1c2ccccc2C(C)(C)C12C=Nc1c(ccc3ccccc13)O2 (stereo not drawn),i,i,-2,i,i,i,/,/,/,/,/,/
COc1ccc(C(CCN2CCCCC2)c2c(OC)cc(OC)c3c(-c4ccccc4)cc(=O)oc23)cc1 (stereo not drawn),i,i,-2.1,i,i,i,/,/,/,/,/,/
O=C(COC(=O)c1c(Cl)cccc1Cl)NC1CCCCC1,i,i,-0.01,i,12*,i,121%*,i,24%*,i,/,171%*
Fc1ccccc1-c1nc(NCCCN2CCOCC2)c2ccccc2n1,i,-5.1*,0.43,i,i,i,-272%*,i,-47%*,55%*,52%*,i
Cc1cc(Br)ccc1NC(=O)CN(C)C(=O)CSCc1ccccc1,i,i,-0.24,i,i,i,/,/,/,/,/,/
COC(=O)C1=C(C)N(C)C(=O)NC1c1c(O)ccc2ccccc12 (stereo not drawn),i,i,0.52,i,i,i,/,/,/,/,/,/
Cc1cccc2sc(N3CCN(C(=O)c4cccs4)CC3)nc12,i,-5.4*,0.05,i,i,i,i,i,14%*,32%*,47%*,/
Cc1nc2cc(NC(=O)N3CC4(C)CC3CC(C)(C)C4)ccc2n1C (stereo not drawn),i,-6.1*,0.55,i,i,i,i,i,i,i,i,i
COCCCN(CC(=O)O)S(=O)(=O)c1cccc(Cl)c1,i,i,1.2,i,i,i,/,/,/,/,/,/
COc1ccccc1Nc1nc(NCCCN(C)C)nc(N)c1[N+](=O)[O-],i,-6.4*,-3.9,i,i,i,i,i,i,49%*,42%*,i
COCCNC(=O)CCSc1nc(-c2ccc(OC)cc2)cc(C(F)(F)F)n1,i,-5.6*,0.04,i,i,i,i,i,i,i,i,i
